Converted amounts (≈) assume the structure as drawn.
Legend:
Type in all cases: functional
Staphylococcus aureus [1] = assay: Antimicrobial activity against methicillin-resistant Staphylococcus aureus 15097 by two fold serial dilution technique
How it was run: (§1)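 MIC determined by twofold serial dilution in nutrient broth; values reported in μg/mL.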

Enterococcus faecalis = assay: Antimicrobial activity against Streptococcus faecalis 20688 by two fold serial dilution technique
How it was run: (§2)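 MIC determined by twofold serial broth dilution in nutrient broth, reported in μg/mL.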

Morganella morganii = assay: Antimicrobial activity against Proteus morganii 15153 by two fold serial dilution technique; how it was run: as §2
Proteus mirabilis [2] = assay: Antimicrobial activity against Proteus mirabilis 9900 by two fold serial dilution technique; how it was run: as §2
Klebsiella pneumoniae [3] = assay: Antimicrobial activity against Klebsiella pneumoniae 15130 by two fold serial dilution technique; how it was run: as §2
Streptococcus pneumoniae = assay: Antimicrobial activity against Streptococcus pneumoniae 1985 by two fold serial dilution technique; how it was run: as §2
Proteus mirabilis [4] = assay: Antimicrobial activity against Proteus mirabilis 9716 by two fold serial dilution technique; how it was run: as §2
Serratia marcescens = assay: Antimicrobial activity against Serratia marcescens 20019 by two fold serial dilution technique; how it was run: as §2
Enterobacter cloacae [5] = assay: Antimicrobial activity against Enterobacter cloacae 9659 by two fold serial dilution technique; how it was run: as §2
Staphylococcus aureus [6] = assay: Antimicrobial activity against Staphylococcus aureus 9537 by two fold serial dilution technique in presence of 50% serum
Enterobacter cloacae [7] = assay: Antimicrobial activity against Enterobacter cloacae 9656 by two fold serial dilution technique; how it was run: as §2
Escherichia coli [8] = assay: Antimicrobial activity against Escherichia coli 20341 by two fold serial dilution technique; how it was run: as §2
Pseudomonas aeruginosa = assay: Antimicrobial activity against Pseudomonas aeruginosa 9843 by two fold serial dilution technique; how it was run: as §2
Providencia rettgeri = assay: Antimicrobial activity against Providencia rettgeri 21205 by two fold serial dilution technique; how it was run: as §2
Escherichia coli [9] = assay: Antimicrobial activity against Escherichia coli 15119 by two fold serial dilution technique; how it was run: as §2
Staphylococcus aureus [10] = assay: Antimicrobial activity against Staphylococcus aureus 9537 by two fold serial dilution technique; how it was run: as §2
Klebsiella pneumoniae [11] = assay: Antimicrobial activity against Klebsiella pneumoniae 20468 by two fold serial dilution technique; how it was run: as §2
Streptococcus pyogenes = assay: Antimicrobial activity against Streptococcus pyogenes 9604 by two fold serial dilution technique; how it was run: as §2
Staphylococcus aureus [12] = assay: Antimicrobial activity against penicillin-resistant Staphylococcus aureus 9606 by two fold serial dilution technique; how it was run: as §1

Compound | MIC (Staphylococcus aureus [1]) | MIC (Enterococcus faecalis) | MIC (Morganella morganii) | MIC (Proteus mirabilis [2]) | MIC (Klebsiella pneumoniae [3]) | MIC (Streptococcus pneumoniae) | MIC (Proteus mirabilis [4]) | MIC (Serratia marcescens) | MIC (Enterobacter cloacae [5]) | MIC (Staphylococcus aureus [6]) | MIC (Enterobacter cloacae [7]) | MIC (Escherichia coli [8]) | MIC (Pseudomonas aeruginosa) | MIC (Providencia rettgeri) | MIC (Escherichia coli [9]) | MIC (Staphylococcus aureus [10]) | MIC (Klebsiella pneumoniae [11]) | MIC (Streptococcus pyogenes) | MIC (Staphylococcus aureus [12])
CC1=C(C(=O)O)N2C(=O)[C@@H](NC(=O)COc3ccccc3)[C@H]2SC1=O | > 125 µg/mL | 63 µg/mL (≈ 174 µM) | > 125 µg/mL | 125 µg/mL (≈ 345 µM) | > 125 µg/mL | 32 µg/mL (≈ 88.3 µM) | 125 µg/mL (≈ 345 µM) | > 125 µg/mL | > 125 µg/mL | > 63 µg/mL | > 125 µg/mL | > 125 µg/mL | > 125 µg/mL | > 125 µg/mL | > 125 µg/mL | 8 µg/mL (≈ 22.1 µM) | > 125 µg/mL | 32 µg/mL (≈ 88.3 µM) | 125 µg/mL (≈ 345 µM)
CC(=O)OCC1=C(C(=O)O)N2C(=O)[C@@H](NC(=O)Cc3cccs3)[C@H]2SC1=O | > 125 µg/mL | 125 µg/mL (≈ 305 µM) | > 125 µg/mL | 32 µg/mL (≈ 78 µM) | > 125 µg/mL | 1 µg/mL (≈ 2.44 µM) | 63 µg/mL (≈ 153 µM) | > 125 µg/mL | > 125 µg/mL | 63 µg/mL | > 125 µg/mL | > 125 µg/mL | > 125 µg/mL | > 125 µg/mL | > 125 µg/mL | 4 µg/mL (≈ 9.75 µM) | > 125 µg/mL | 1 µg/mL (≈ 2.44 µM) | 16 µg/mL (≈ 39 µM)
CC1=C(C(=O)O)N2C(=O)[C@@H](N)[C@H]2SC1=O.Cc1ccc(S(=O)(=O)O)cc1 | 125 µg/mL | 32 µg/mL | > 125 µg/mL | > 125 µg/mL | > 125 µg/mL | 63 µg/mL | 125 µg/mL | > 125 µg/mL | > 125 µg/mL | > 63 µg/mL | > 125 µg/mL | > 125 µg/mL | > 125 µg/mL | 125 µg/mL | > 125 µg/mL | 32 µg/mL | > 125 µg/mL | 125 µg/mL | > 125 µg/mL
CC1=C(C(=O)O)N2C(=O)[C@@H](NC(=O)Cc3cccs3)[C@H]2SC1=O | > 125 µg/mL | 63 µg/mL (≈ 179 µM) | > 125 µg/mL | 63 µg/mL (≈ 179 µM) | > 125 µg/mL | 63 µg/mL (≈ 179 µM) | 63 µg/mL (≈ 179 µM) | > 125 µg/mL | > 125 µg/mL | > 63 µg/mL | > 125 µg/mL | > 125 µg/mL | > 125 µg/mL | > 125 µg/mL | > 125 µg/mL | 8 µg/mL (≈ 22.7 µM) | > 125 µg/mL | 125 µg/mL (≈ 355 µM) | > 125 µg/mL
CC(=O)OCC1=C(C(=O)O)N2C(=O)[C@@H](NC(=O)Cc3cccs3)[C@H]2SC1 [CEPHALOTHIN] | 32 µg/mL (≈ 80.7 µM) | 32 µg/mL (≈ 80.7 µM) | > 125 µg/mL | 1 µg/mL (≈ 2.52 µM) | 16 µg/mL (≈ 40.4 µM) | 0.06 µg/mL (≈ 0.151 µM) | 2 µg/mL (≈ 5.04 µM) | > 125 µg/mL | > 125 µg/mL | 8 µg/mL | > 125 µg/mL | 16 µg/mL (≈ 40.4 µM) | > 125 µg/mL | 63 µg/mL (≈ 159 µM) | 16 µg/mL (≈ 40.4 µM) | 0.13 µg/mL (≈ 0.328 µM) | > 125 µg/mL | 0.13 µg/mL (≈ 0.328 µM) | 0.5 µg/mL (≈ 1.26 µM)
